Results on seven compounds are retold here after ChEMBL document CHEMBL3232919, “Imidazol-1-ylethylindazole voltage-gated sodium channel ligands are neuroprotective during optic neuritis in a mouse model of multiple sclerosis” (J Med Chem, 2014).

The species named for data set [1] is Rattus norvegicus. Conditions: Wistar, 1 uM.
The species named for data set [2] is Rattus norvegicus. The data set is described as follows: Neuroprotective activity in oxygen/glucose deprivation-induced Wistar rat hippocampal slice assessed as inhibition of cell death by measuring ATP level at 3 uM. The format is functional.
In data set [3] the target is T1, Sodium channel protein type 5 subunit alpha (Homo sapiens, UniProt Q14524). Briefly: Inhibition of human Nav1.5 assessed as 10 Hz block by patch-clamp electrophysiology/cell based assay. The essentials: (§1)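 Automated parallel patch clamp (PatchXpress 7000A) on human Nav isoforms, room temperature. Compound tested at 0.1, 0.3, 1, 3, 10, 30 and 100 μM, two to four cells per concentration, 5 min exposure each. Use-dependence on Nav1.1 and Nav1.8/β3 by double pulse protocol: holding -80 mV, prepulse -120 mV, then pulse 1 to 0 mV for 200 ms.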

The target of data set [4] is T2, Sodium channel protein type 8 subunit alpha (Homo sapiens, UniProt Q9UQD0). The data set is described as follows: Inhibition of human Nav1.6 assessed as inactivated-state block by patch-clamp electrophysiology/cell based assay. The essentials:
(§2)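 Automated parallel patch clamp on cells expressing human Nav isoforms (hNav1.1 to hNav1.8/β3), at room temperature. Compounds were tested at 0.1, 0.3, 1, 3, 10, 30 and 100 μM. Each exposure lasted 5 min, with two to four cells per concentration.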

Data set [5] deals with T3, Sodium channel protein type 4 subunit alpha (Homo sapiens, UniProt P35499). Briefly: Inhibition of human Nav1.4 assessed as 10 Hz block by patch-clamp electrophysiology/cell based assay. The method, boiled down:
as §1
For orientation: The patch-clamp technique gives a direct electrical read-out from membranes.

The target of data set [6] is T3, Sodium channel protein type 4 subunit alpha. Briefly: Inhibition of human Nav1.4 assessed as tonic block by patch-clamp electrophysiology/cell based assay. The method, boiled down:
as §1

The target of data set [7] is T1, Sodium channel protein type 5 subunit alpha. Briefly: Inhibition of human Nav1.5 assessed as tonic block by patch-clamp electrophysiology/cell based assay. The method, boiled down:
as §1

For data set [8] the target is unchanged. The data set is described as follows: Inhibition of human Nav1.5 assessed as inactivated-state block by patch-clamp electrophysiology/cell based assay. The method, boiled down:
as §1

Data set [9] concerns the target T4, Sodium channel protein type 2 subunit alpha (Homo sapiens, UniProt Q99250). The data set is described as follows: Inhibition of human Nav1.2 assessed as inactivated-state block by patch-clamp electrophysiology/cell based assay.
The target of data set [10] is T2, Sodium channel protein type 8 subunit alpha. The data set is described as follows: Inhibition of human Nav1.6 assessed as 10 Hz block by patch-clamp electrophysiology/cell based assay. The essentials:
as §2

The target of data set [11] is T5, Sodium channel protein type 1 subunit alpha (Homo sapiens, UniProt P35498). The data set is described as follows: Inhibition of human Nav1.1 assessed as tonic block using double pulse protocol by patch-clamp electrophysiology/cell based assay. The method, boiled down: as §1
For data set [12], the target named is T6, Sodium channel protein type 10 subunit alpha (Homo sapiens, UniProt Q9Y5Y9). Briefly: Inhibition of human Nav1.8 assessed as inactivated-state block using double pulse protocol by patch-clamp electrophysiology/cell based assay. The method, boiled down: as §1
In data set [13] the target is T7, Sodium channel protein type 3 subunit alpha (Homo sapiens, UniProt Q9NY46). Briefly: Inhibition of human Nav1.3 assessed as inactivated-state block by patch-clamp electrophysiology/cell based assay. The essentials: (§3)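 Automated parallel patch-clamp (PatchXpress 7000A) on cells expressing human Nav1.3, run at room temperature. Compounds were tested at 0.1, 0.3, 1, 3, 10, 30 and 100 μM, each in two to four cells, with 5 min exposure per concentration.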

Data set [14] deals with T3, Sodium channel protein type 4 subunit alpha. The data set is described as follows: Inhibition of human Nav1.4 assessed as inactivated-state block by patch-clamp electrophysiology/cell based assay. The essentials: as §1
The target in data set [15] is T6, Sodium channel protein type 10 subunit alpha. The data set is described as follows: Inhibition of human Nav1.8 assessed as tonic block using double pulse protocol by patch-clamp electrophysiology/cell based assay. The essentials: as §1
Data set [16] has as its target T8, Sodium channel protein type 9 subunit alpha (Homo sapiens, UniProt Q15858). Briefly: Inhibition of human Nav1.7 assessed as tonic block by patch-clamp electrophysiology/cell based assay.
Data set [17] has as its target T8, Sodium channel protein type 9 subunit alpha. Briefly: Inhibition of human Nav1.7 assessed as inactivated-state block by patch-clamp electrophysiology/cell based assay.
The target of data set [18] is T7, Sodium channel protein type 3 subunit alpha. The data set is described as follows: Inhibition of human Nav1.3 assessed as tonic block by patch-clamp electrophysiology/cell based assay. The method, boiled down: as §3
Data set [19] has as its target T4, Sodium channel protein type 2 subunit alpha. The data set is described as follows: Inhibition of human Nav1.2 assessed as tonic block by patch-clamp electrophysiology/cell based assay.
Data set [20] addresses T6, Sodium channel protein type 10 subunit alpha. The data set is described as follows: Inhibition of human Nav1.8 assessed as 10 Hz block using double pulse protocol by patch-clamp electrophysiology/cell based assay. The method, boiled down:
as §1

Data set [21] addresses T7, Sodium channel protein type 3 subunit alpha. The data set is described as follows: Inhibition of human Nav1.3 assessed as 10 Hz block by patch-clamp electrophysiology/cell based assay. The method, boiled down:
as §3

Data set [22] concerns the target T2, Sodium channel protein type 8 subunit alpha. Briefly: Inhibition of human Nav1.6 assessed as tonic block by patch-clamp electrophysiology/cell based assay. The essentials: as §2
The target of data set [23] is T8, Sodium channel protein type 9 subunit alpha. Briefly: Inhibition of human Nav1.7 assessed as 10 Hz block by patch-clamp electrophysiology/cell based assay.
The species entered for data set [24] is Rattus norvegicus. The data set is described as follows: Neuroprotective activity in oxygen/glucose deprivation-induced Wistar rat hippocampal slice assessed as inhibition of cell death by measuring ATP level at 50 uM. Format: functional.
In data set [25] the target is T5, Sodium channel protein type 1 subunit alpha. Briefly: Inhibition of human Nav1.1 assessed as inactivated-state block using double pulse protocol by patch-clamp electrophysiology/cell based assay. The essentials:
as §1

For data set [26] the target is unchanged. Briefly: Inhibition of human Nav1.1 assessed as 10 Hz block using double pulse protocol by patch-clamp electrophysiology/cell based assay. The method, boiled down: as §1
Data set [27] deals with T4, Sodium channel protein type 2 subunit alpha. The data set is described as follows: Inhibition of human Nav1.2 assessed as 10 Hz block by patch-clamp electrophysiology/cell based assay.
A short description of data set [28]: Displacement of [3H]sipatrigine from Wistar rat brain synaptosomes voltage-gated sodium channel by liquid scintillation counting. The format is subcellular.
For data set [29], the system named is Mus musculus. Briefly: Immunosuppressive activity in […] oxazolone-induced ABH mouse assessed as effect on cell proliferation response in draining lymph node at 5 to 50 mg/kg, ip from day -1 to day 2 by local lymph node assay. Format: functional, organism-based.
The subject of data set [30] is Mus musculus. The data set is described as follows: Neuroprotective activity in C57BL/6-Cg-Tg(Thy1-CFP)23Jrs.Tg(Tcra2D2, Tcrb2D2)1Kuch/J transgenic mouse optic neuritis model assessed as increase in ganglion cell survival at 5 mg/kg, ip. The format is functional, organism-based. Also noted: dose 5 mg/kg.
Data set [31] has as its system Mus musculus. The data set is described as follows: Toxicity in mouse assessed as motor coordination at 5 to 50 mg/kg, ip from day -1 to day 2 by RotaRod assay. The format is organism-based. Also noted: dose 5-50 mg/kg, route intraperitoneal. The note with it: in vivo.
Data set [32] has as its system Mus musculus. Briefly: Neuroprotective activity in C57BL/6-Cg-Tg(Thy1-CFP)23Jrs.Tg(Tcra2D2, Tcrb2D2)1Kuch/J transgenic mouse optic neuritis model assessed as reduction in retinal loss measured as number of cells at 5 mg/kg, ip (reference value: 914 +/- 89 cells). The note with it: route intraperitoneal. The format is functional.
The nature of data set [33]: Metabolic stability in rat liver microsomes assessed as drug turnover at 1 uM at 40 mins by LC-MS/MS analysis. The note with it: read-out: Drug metabolism. Format: ADME. The essentials: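 Compound at 1 μM was incubated (n=2) with pooled rat liver microsomes (0.25 mg protein/ml) at 37°C for 0 and 40 min. Reactions were stopped with acetonitrile containing an internal standard, and parent disappearance was measured by LC-MS/MS. Percentage turnover was taken from peak heights relative to the zero-time samples.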
(Microsomes from liver hold many membrane-bound enzymes, among them those of drug oxidation.)

Data set [34] is filed under the species Rattus norvegicus. The data set is described as follows: Neuroprotective activity in oxygen/glucose deprivation-induced Wistar rat hippocampal slice assessed as inhibition of cell death by measuring ATP level. Format: functional.
The species entered for data set [35] is Rattus norvegicus. Briefly: Neuroprotective activity in oxygen/glucose deprivation-induced Wistar rat hippocampal slice assessed as inhibition of cell death by measuring ATP level at 30 uM normalized to tetrodotoxin. Format: functional.

Active and inactive are the calls of the source. The rule behind the calls is not given here. Where only a bound is given, the exact number is not on record here.

T2 sequence (Q9UQD0 whole entry, canonical isoform): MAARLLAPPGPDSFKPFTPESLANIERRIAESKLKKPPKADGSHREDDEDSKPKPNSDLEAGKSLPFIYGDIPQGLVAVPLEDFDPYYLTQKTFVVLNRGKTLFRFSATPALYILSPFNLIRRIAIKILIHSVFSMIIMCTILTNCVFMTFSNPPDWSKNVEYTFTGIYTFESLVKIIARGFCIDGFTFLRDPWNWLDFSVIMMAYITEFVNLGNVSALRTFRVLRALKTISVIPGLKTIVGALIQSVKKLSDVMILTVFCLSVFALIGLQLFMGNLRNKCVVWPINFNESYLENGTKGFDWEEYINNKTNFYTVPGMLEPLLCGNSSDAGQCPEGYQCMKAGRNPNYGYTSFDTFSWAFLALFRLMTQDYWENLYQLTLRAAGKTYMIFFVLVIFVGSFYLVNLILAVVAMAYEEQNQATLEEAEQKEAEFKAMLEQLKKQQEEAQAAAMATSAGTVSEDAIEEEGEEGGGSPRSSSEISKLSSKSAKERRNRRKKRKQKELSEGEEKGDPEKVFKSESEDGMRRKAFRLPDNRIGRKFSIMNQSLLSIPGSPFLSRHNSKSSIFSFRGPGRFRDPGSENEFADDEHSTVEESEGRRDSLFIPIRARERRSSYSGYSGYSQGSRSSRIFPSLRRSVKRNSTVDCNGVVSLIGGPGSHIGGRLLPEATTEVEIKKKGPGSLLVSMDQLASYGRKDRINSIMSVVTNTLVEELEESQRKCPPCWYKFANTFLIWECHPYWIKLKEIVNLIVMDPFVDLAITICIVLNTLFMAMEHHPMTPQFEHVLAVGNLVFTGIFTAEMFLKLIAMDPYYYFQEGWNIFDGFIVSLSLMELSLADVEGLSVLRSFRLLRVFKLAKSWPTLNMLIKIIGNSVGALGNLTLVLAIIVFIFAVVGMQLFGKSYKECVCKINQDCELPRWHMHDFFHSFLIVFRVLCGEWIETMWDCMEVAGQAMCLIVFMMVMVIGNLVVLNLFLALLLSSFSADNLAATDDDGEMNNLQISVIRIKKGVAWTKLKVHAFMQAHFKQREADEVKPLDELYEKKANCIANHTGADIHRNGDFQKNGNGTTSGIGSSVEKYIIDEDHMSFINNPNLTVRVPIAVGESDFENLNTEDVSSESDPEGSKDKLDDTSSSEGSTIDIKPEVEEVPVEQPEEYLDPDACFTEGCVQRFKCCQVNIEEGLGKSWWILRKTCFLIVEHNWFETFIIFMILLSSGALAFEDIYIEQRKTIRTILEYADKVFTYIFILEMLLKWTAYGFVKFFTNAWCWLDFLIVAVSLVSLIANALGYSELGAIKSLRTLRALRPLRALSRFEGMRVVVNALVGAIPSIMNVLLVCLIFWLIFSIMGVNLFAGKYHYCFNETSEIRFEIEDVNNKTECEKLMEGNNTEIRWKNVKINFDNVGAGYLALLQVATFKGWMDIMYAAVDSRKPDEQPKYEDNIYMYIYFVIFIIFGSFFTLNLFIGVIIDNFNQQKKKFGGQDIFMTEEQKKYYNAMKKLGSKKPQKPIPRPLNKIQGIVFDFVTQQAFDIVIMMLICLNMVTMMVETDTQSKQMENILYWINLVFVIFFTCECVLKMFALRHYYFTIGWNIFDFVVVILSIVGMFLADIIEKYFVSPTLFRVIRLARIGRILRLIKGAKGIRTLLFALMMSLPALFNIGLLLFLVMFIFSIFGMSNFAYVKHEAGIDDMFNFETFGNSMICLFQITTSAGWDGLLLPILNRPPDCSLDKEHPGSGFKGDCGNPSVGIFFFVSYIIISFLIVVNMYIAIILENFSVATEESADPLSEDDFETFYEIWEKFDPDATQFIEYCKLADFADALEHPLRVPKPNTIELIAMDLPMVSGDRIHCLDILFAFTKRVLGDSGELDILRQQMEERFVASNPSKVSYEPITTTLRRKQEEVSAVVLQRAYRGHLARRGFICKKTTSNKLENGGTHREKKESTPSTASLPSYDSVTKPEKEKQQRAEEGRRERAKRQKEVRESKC
T3 sequence (P35499 whole entry): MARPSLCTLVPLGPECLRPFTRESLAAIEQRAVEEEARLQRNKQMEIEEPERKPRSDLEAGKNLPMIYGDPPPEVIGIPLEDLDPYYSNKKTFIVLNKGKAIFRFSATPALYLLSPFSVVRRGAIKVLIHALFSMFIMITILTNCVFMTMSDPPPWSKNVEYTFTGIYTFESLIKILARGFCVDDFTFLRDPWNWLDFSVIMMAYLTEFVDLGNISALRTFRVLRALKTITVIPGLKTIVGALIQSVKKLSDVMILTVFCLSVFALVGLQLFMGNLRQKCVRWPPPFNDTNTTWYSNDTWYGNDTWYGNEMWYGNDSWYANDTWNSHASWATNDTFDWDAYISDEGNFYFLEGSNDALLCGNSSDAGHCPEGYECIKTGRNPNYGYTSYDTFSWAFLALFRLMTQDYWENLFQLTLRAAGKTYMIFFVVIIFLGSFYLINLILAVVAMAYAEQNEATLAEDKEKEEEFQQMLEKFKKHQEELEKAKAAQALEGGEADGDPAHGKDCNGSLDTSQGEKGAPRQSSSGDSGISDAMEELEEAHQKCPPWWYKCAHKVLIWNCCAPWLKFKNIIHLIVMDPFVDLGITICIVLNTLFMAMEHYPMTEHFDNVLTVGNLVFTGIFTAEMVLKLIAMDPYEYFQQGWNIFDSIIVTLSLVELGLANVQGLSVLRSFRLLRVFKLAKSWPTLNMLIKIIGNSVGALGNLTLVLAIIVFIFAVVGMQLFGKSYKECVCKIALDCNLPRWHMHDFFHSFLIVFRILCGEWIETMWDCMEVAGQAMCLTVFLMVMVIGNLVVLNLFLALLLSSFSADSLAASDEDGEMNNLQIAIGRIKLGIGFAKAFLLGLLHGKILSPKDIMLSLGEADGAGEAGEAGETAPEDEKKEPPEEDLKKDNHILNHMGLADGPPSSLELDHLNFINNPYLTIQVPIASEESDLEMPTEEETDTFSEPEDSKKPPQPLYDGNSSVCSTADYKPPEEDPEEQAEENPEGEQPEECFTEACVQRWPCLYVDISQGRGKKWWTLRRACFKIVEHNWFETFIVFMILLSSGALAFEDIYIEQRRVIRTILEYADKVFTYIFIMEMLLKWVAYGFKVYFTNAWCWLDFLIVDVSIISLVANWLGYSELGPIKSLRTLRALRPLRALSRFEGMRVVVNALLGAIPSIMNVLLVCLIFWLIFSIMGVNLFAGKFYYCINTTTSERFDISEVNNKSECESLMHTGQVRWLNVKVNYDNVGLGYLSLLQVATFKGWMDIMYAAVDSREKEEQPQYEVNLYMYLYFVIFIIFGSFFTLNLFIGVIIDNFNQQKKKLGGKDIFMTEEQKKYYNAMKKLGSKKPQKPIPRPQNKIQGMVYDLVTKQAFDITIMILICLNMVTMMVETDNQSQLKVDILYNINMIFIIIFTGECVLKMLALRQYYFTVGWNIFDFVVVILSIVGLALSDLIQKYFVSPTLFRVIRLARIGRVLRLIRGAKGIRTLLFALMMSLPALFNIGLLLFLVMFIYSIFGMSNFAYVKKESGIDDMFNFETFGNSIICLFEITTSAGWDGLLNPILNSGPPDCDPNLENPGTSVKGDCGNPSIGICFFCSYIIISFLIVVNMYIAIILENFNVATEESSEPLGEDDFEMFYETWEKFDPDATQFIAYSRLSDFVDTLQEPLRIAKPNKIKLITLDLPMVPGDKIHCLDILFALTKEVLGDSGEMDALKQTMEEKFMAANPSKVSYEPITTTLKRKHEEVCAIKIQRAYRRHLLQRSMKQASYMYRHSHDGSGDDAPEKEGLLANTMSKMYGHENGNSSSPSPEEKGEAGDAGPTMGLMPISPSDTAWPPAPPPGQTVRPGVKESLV

For orientation: inhibition means the percentage by which the read-out fell short of the control. The compound `NC1=N[C@H](O)[C@H]2[C@H]3O[C@]4(O)O[C@@H]([C@@H](O)[C@@]2(N1)[C@@H]4O)[C@]3(O)CO` came in with an inhibition in the data set filed under Rattus norvegicus [1] of 100%.
`CN1CCN(c2ncc(-c3cc(Cl)cc(Cl)c3Cl)c(N)n2)CC1` [SIPATRIGINE]: the inhibition at 3 µM in the data set filed under Rattus norvegicus [2] stood at 93%.
One may read the IC50 as the concentration needed to halve the response being measured. Consider `O=C(NCc1noc(-c2c3ccccc3nn2CCn2ccnc2)n1)c1cccc(OC(F)(F)F)c1`, for which the IC50 amounted to 14.8 µM in data set [3]; 3.32 µM in data set [4]; 10.5 µM in data set [5]; 18.3 µM in data set [6]; 36 µM in data set [7]; 0.92 µM in data set [8]. In addition, the IC50 in data set [9] came to 3.54 µM; in data set [10], 32.2 µM; in [11] it was 15.3 µM; in [12], 3.77 µM; in data set [13], 4.76 µM; in data set [14], 4.58 µM. In addition, the IC50 in [15] is 6.34 µM; in data set [16] it was 5.64 µM; in data set [17], 3.02 µM; in data set [18], above 100 µM; in data set [19], 65 µM; in data set [20] it was 5.66 µM. For the same compound, the IC50 is 97 µM in data set [21]; above 100 µM in data set [22]; 4.82 µM in [23]; 2.55 µM in data set [25]; 8.54 µM in data set [26]; 24.1 µM in data set [27]. For the same compound, in the data set filed under Rattus norvegicus [24], the inhibition at 50 µM was 78%.
`O=C(NCc1noc(-c2nn(CCn3ccnc3)c3ccccc23)n1)c1ccccc1`: the IC50 in data set [4] was 24 µM; in [5], 56 µM; in data set [6], above 100 µM; in [7], above 100 µM; in data set [8] it was 19 µM; in data set [28], 13 µM. In addition, the IC50 in data set [10] is above 100 µM; in data set [11], above 100 µM; in [13], 22 µM; in [14], 24 µM; in [18], above 100 µM; in data set [21], above 100 µM. In addition, the figures for the IC50 in data set [22], in data set [25] and in data set [26] were above 100 µM, 21 µM and above 100 µM, respectively. Besides, the inhibition entry in the data set with Mus musculus [29] is “inactive”. In addition, the outcome in the data set with Mus musculus [30] was Active. The inhibition at 50 µM in the data set filed under Rattus norvegicus [24] amounted to 47%. Further, the Activity entry was “Non-toxic” in the data set with Mus musculus [31] and 1298 /mm2 in the data set on Mus musculus [32]. In addition, in data set [33], the metabolised at 40 min, 1 µM was found to be 47%.
For orientation: EC50 means the midpoint of the concentration-response curve. In data set [28], `COc1cccc(C(=O)NCc2noc(-c3c4ccccc4nn3CCn3ccnc3)n2)c1OC` registered an IC50 of 5.8 µM. In addition, the EC50 in the data set filed under Rattus norvegicus [34] stood at 12.3 µM. Moreover, the inhibition at 50 µM in the data set listed under Rattus norvegicus [24] was 88%.
In the case of `Nc1nnc(-c2cccc(Cl)c2Cl)c(N)n1` [LAMOTRIGINE], the “inhibition (INH)” value in the data set filed under Rattus norvegicus [35] is reported as 33%.
As to `O=S(=O)(NCc1noc(-c2c3ccccc3nn2CCn2ccnc2)n1)c1ccccc1`, the IC50 in data set [28] worked out at 1.7 µM. For the same compound, the EC50 in the data set listed under Rattus norvegicus [34] was determined as 29.5 µM. The inhibition at 50 µM in the data set filed under Rattus norvegicus [24] is 38%. Moreover, the metabolised at 40 min, 1 µM in data set [33] was found to be 97%.
